Data on two compounds can be found in ChEMBL document CHEMBL3045553, “Isolation and antifungal activity of 4-phenyl-3-butenoic acid from Streptomyces koyangensis strain VK-A60” (2005).

Broadly, the MIC is the lowest concentration that inhibits growth of the organism.

Structures are written as SMILES. The source made the active and inactive calls. The rule behind the calls is not given here.

In test [1] the test system is Bacillus subtilis. In words: Antibacterial activity against Bacillus subtilis subsp. subtilis assessed as inhibition of microbial growth by microtiter broth dilution method. The class given is functional. The essentials: (§1)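 Broth microdilution in 24-well plates. Inoculum of 10⁴ CFU/mL, 10 µL per well, in 1 mL potato dextrose broth or nutrient broth. Compound in methanol, 0–100 µg/mL. Incubated at 22–28 °C for 2–5 days and compared with a compound-free growth control. MIC is the lowest concentration showing no growth.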

Test [2] has as its system Saccharomyces cerevisiae. In words: Antifungal activity against Saccharomyces cerevisiae assessed as inhibition of microbial growth by microtiter broth dilution method. Format: functional. An outline of the steps: as §1
In general terms: Dilution methods test growth across graded concentrations, often in twofold steps.

For test [3], the system named is Candida albicans. In words: Antifungal activity against Candida albicans assessed as inhibition of microbial growth by microtiter broth dilution method. The class given is functional. An outline of the steps:
as §1

Test [4] deals with Rhizoctonia solani. Description: Antifungal activity against Rhizoctonia solani assessed as inhibition of microbial growth by microtiter broth dilution method. The class given is functional. The essentials: (§2)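 Spore or zoospore suspension, 10 µL, added to wells of a 24-well dish holding 1 mL potato dextrose broth or nutrient broth. Compound dissolved in methanol and tested over 0–100 µg/mL. Plates held at 22–28 °C and read after 2–5 days against an untreated inoculated control. MIC is the lowest concentration with no visible growth.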

For test [5], the system named is Sclerotinia sclerotiorum. Description: Antifungal activity against Sclerotinia sclerotiorum assessed as inhibition of microbial growth by microtiter broth dilution method. The class given is functional. An outline of the steps: as §2
Test [6] deals with Globisporangium ultimum. Description: Antifungal activity against Pythium ultimum assessed as inhibition of microbial growth by microtiter broth dilution method. Format: functional. An outline of the steps:
as §2

Test [7] concerns Phytophthora capsici. In words: Antifungal activity against Phytophthora capsici assessed as inhibition of microbial growth by microtiter broth dilution method. The class given is functional. An outline of the steps:
as §2

Test [8] has as its system Pyricularia grisea. In words: Antifungal activity against Magnaporthe grisea assessed as inhibition of microbial growth by microtiter broth dilution method. Format: functional. The essentials:
(§3)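 24-well broth dilution. 10 µL of spore or cell suspension went into 1 mL potato dextrose broth or nutrient broth. Bacterial inoculum was 10⁴ CFU/mL. Compound was dissolved in methanol and tested at 0–100 μg/mL. Plates were incubated at 22–28 °C for 2–5 days against a compound-free growth control. MIC was the lowest concentration showing no growth.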

Test [9] has as its system Fusarium oxysporum f. sp. lycopersici. Description: Antifungal activity against Fusarium oxysporum f. sp. lycopersici assessed as inhibition of microbial growth by microtiter broth dilution method. Format: functional. An outline of the steps:
as §2

For test [10], the system named is Ilyonectria destructans. In words: Antifungal activity against Ilyonectria radicicola assessed as inhibition of microbial growth by microtiter broth dilution method. Format: functional. An outline of the steps: as §2
Test [11] deals with Colletotrichum orbiculare. Description: Antifungal activity against Colletotrichum orbiculare assessed as inhibition of microbial growth by microtiter broth dilution method. Format: functional. An outline of the steps: as §2
Test [12] relates to Botrytis cinerea. Description: Antifungal activity against Botryotinia fuckeliana assessed as inhibition of microbial growth by microtiter broth dilution method. Format: functional. The essentials:
as §2

Test [13] relates to Cladosporium cucumerinum. In words: Antifungal activity against Cladosporium cucumerinum assessed as inhibition of microbial growth by microtiter broth dilution method. The class given is functional. An outline of the steps: as §2
The test system of test [14] is Alternaria mali. Description: Antifungal activity against Alternaria mali assessed as inhibition of microbial growth by microtiter broth dilution method. Format: functional. An outline of the steps:
as §2

Test [15] has as its system Colletotrichum orbiculare. Description: […] antifungal activity against Colletotrichum orbiculare on […] assessed as inhibition of anthracnose development at 500 ug/mL. Format: functional, organism-based.
Test [16] deals with Colletotrichum orbiculare. Description: […] antifungal activity against Colletotrichum orbiculare on two-leaf stage cucumber plant assessed as inhibition of anthracnose development at 100 ug/mL. The class given is functional, organism-based. The essentials: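 Cucumber cv. Baekrokdadaki grown at 28 ± 2 °C. Compound in methanol, diluted in 0.1% Tween 20 to 10–500 µg/mL, sprayed on primary leaves 1 day before inoculation. Inoculum was 10⁶ conidia/mL in 0.05% Tween 20, followed by 24 h in a dew chamber at 28 °C. Lesions/cm² on secondary leaves counted at day 6. 6 plants/treatment, 3 replicates; Tween-only control.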

Test [17] relates to Xanthomonas vesicatoria. In words: Antibacterial activity against Xanthomonas vesicatoria assessed as inhibition of microbial growth by microtiter broth dilution method. Format: functional. The essentials:
as §1

Test [18] concerns Ralstonia solanacearum. In words: Antibacterial activity against Ralstonia solanacearum assessed as inhibition of microbial growth by microtiter broth dilution method. The class given is functional. An outline of the steps:
as §3

Test [19] has as its system Pectobacterium carotovorum subsp. carotovorum. Description: Antibacterial activity against Pectobacterium carotovorum subsp. carotovorum assessed as inhibition of microbial growth by microtiter broth dilution method. The class given is functional. An outline of the steps:
as §1

For the compound `O=C(O)C/C=C/c1ccccc1`, the MIC in test [1] was 3 µg/mL; in test [2], more than 100 µg/mL; in test [3], more than 100 µg/mL; in [4], 30 µg/mL; in test [5] it was more than 100 µg/mL; in test [6], 0.5 µg/mL. Also, the MIC in test [7] is 30 µg/mL; in test [8], 10 µg/mL; in test [9], more than 100 µg/mL; in test [10], 30 µg/mL; in test [11] it was 3 µg/mL; in [12], more than 100 µg/mL. For the same compound, the MIC was found to be 30 µg/mL in [13]; 30 µg/mL in test [14]; 10 µg/mL in test [17]; 0.5 µg/mL in test [18]; 1 µg/mL in test [19]. Moreover, the inhibition entry in [15] and in test [16] was “Active” each time.

Take `N#Cc1c(Cl)c(Cl)c(Cl)c(C#N)c1Cl`: the inhibition entry in test [15] was “Active”.
